High-throughput results as filed in PubChem BioAssay.
The list is not random: actives were taken first. Their share in the collection is about 2.1%.
Cneo AK release: Cryptococcus neoformans cell lysis inducers, primary screen, AK release luminescence, single concentration. C. neoformans lysis, adenylate kinase release luminescence, 4 h; normalised: neutral wells 0, clomiphene wells 100. lysis activity, % at 15 µM. hit rate 0.2% among 360,000;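 active means mean lysis activity across replicates of at least 80%, whatever share of replicates individually reach that level; inactive means mean lysis activity below 80%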
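Test system: log-phase Cryptococcus neoformans yeast cells. Input: 5 × 10^6 yeast cells/mL. Medium: fresh YPD growth medium. Doses: single dose. Incubation: static 4 h at 37 °C with compound, 1 h detection. Measured by: luminescent adenylate kinase detection reagent. Read-out: signal increase indicating cell lysis. Benchmarks: Clomiphene.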
XiGFP reactiv: activators of inactive X chromosome reactivation, primary screen, imaging, XiGFP fibroblasts, GFP high-content imaging, set 2. XiGFP mouse fibroblasts, % GFP-positive cells imaging, 3 d; cells co-treated with 5-aza-dC sensitizer; scaled so ellipticine positive control = 100%. activation, % at 7.58 µM. hit rate 0.055% among 360,000. AID 743238, 2013;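 active means mean normalized replicate activation at least 10% and every replicate at or above 10%; inconclusive means only one of the two criteria met; inactive means mean below 10% and not all replicates reach 10%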
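Material: SV40-immortalized XiGFP fibroblast cells, line 68-5-11 | Buffer or medium: DMEM containing 5-aza-dC | Dosing: One concentration, pinned | Times: 3 d treatment, 15 min room-temperature fixation | Controls: Ellipticine 6 µM positive control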
Statin myotox sup: suppressors of statin myotoxicity in C2C12 myotubes, primary screen, cell-based, single point, plate reader; C2C12 myotubes + simvastatin, ATP luminescence, 48 h; scaled: DMSO 0, geranylgeraniol control 100; rescue of ATP level, % at 7.49 µM; AID 602340, 2012; hit rate 0.78% among 330,000;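 active means mean ATP rescue above about 67%, or every replicate alone reaching that limit, limit read from the data, passing the limit was not always enough; inconclusive means no clear call, values can overlap the other calls; inactive means mean under the limit and some replicate under it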;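 further: myotubes were challenged with 10 µM simvastatin during compound exposure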
DENV2 CPE: inhibitors of DENV2 cytopathic effect, primary screen, cell-based, plate reader, single concentration; DENV2-infected cells, cytopathic effect rescue; CPE inhibition, % at 9.99 µM; hit rate 1.7% among 350,000; AID 651640, 2012; in the data active means CPE inhibition above about 20%, passing the limit was not always enough; inconclusive means no clear call, values can overlap the other calls; tested in BHK-21 cells
A number is an active result; ! = not active in a repeat.

Cc1ccc(S(=O)(=O)N(C)C[C@H]2OCCCC[C@@H](C)Oc3ccc(NS(C)(=O)=O)cc3C(=O)N([C@@H](C)CO)C[C@H]2C)cc1 was read as Cneo AK release inactive, XiGFP reactiv inactive and DENV2 CPE inactive.
For CCCCNC(=O)C1C(c2ccc(C(F)(F)F)cc2)=Nc2ccccc2N1C(=O)c1cccc2ccccc12 (stereo unspecified) the results were XiGFP reactiv inactive and DENV2 CPE 28.5.
Screening CC(C)NC(=O)N1[C@@H]2c3cccc(=O)n3C[C@@H]2[C@@H](CO)[C@@H]1C(=O)N1CCC(Cc2ccccc2)CC1 returned Cneo AK release inactive, XiGFP reactiv inactive, Statin myotox sup inactive and DENV2 CPE inactive.
`C=CCC[C@H](Cc1ccc(F)cc1)C(=O)OC[C@H](Cc1c[nH]c2ccccc12)NC(=O)[C@@H](CC=C)CC(=O)N(CCO)Cc1ccccc1` gave Cneo AK release inactive, XiGFP reactiv inactive and Statin myotox sup inactive.
`COCCNC(=O)COc1coc(CN2CCN(Cc3ccccc3)CC2)cc1=O` gave Cneo AK release inactive, XiGFP reactiv inactive, Statin myotox sup inactive and DENV2 CPE inactive.
For Nn1c(SCC(=O)Nc2ccc(S(=O)(=O)N3CCCC3)cc2)nnc1C(F)(F)F the results were Cneo AK release inactive and Statin myotox sup 107.
`CO[C@@H]1CN(C)C(=O)c2ccc(NC(=O)C3CC3)cc2OC[C@H](C)N(C(=O)c2ccncc2)C[C@H]1C` gave Cneo AK release 80.7, XiGFP reactiv inactive, Statin myotox sup inactive and DENV2 CPE inactive.
CNC[C@@H]1Oc2ccc(NC(=O)CCN3CCOCC3)cc2CC(=O)N([C@@H](C)CO)C[C@H]1C was read as Cneo AK release inactive, XiGFP reactiv inactive, Statin myotox sup inactive and DENV2 CPE inactive.
Screening CO[C@H]1CN(C)C(=O)c2cc(NS(=O)(=O)c3cn(C)cn3)ccc2OC[C@H](C)N(Cc2cccc(F)c2)C[C@@H]1C returned Cneo AK release inactive, XiGFP reactiv inactive, Statin myotox sup inactive and DENV2 CPE inactive.
For Cc1ccc(C2(C)NC(=O)N(CC(=O)Nc3ccccc3C(=O)NC3CCCC3)C2=O)cc1 (stereo unspecified) the results were Cneo AK release inactive, XiGFP reactiv inactive, Statin myotox sup inactive and DENV2 CPE 62.
For CC(C)CC#Cc1ccc2c(c1)O[C@H](CN(C)Cc1cncnc1)[C@@H](C)CN([C@H](C)CO)S2(=O)=O the results were Cneo AK release inactive, XiGFP reactiv inactive, Statin myotox sup inactive and DENV2 CPE 58.
Screening O=C(CNC(=O)c1ccccc1F)OCC(=O)N1CCCCC1 returned XiGFP reactiv inactive, Statin myotox sup inactive and DENV2 CPE inactive.
For Cc1cccc(NC(=S)N2CCCCCC2)c1C the results were Cneo AK release inactive, XiGFP reactiv inactive, Statin myotox sup inactive and DENV2 CPE 55.
COC(=O)C1=C(C(=O)OC)[C@@H]2Nc3ccccc3[C@@]23C[C@@H](C(=O)OC)N(C(=O)c2cccs2)C3=N1 was read as Cneo AK release inactive, XiGFP reactiv inactive, Statin myotox sup inactive and DENV2 CPE 68.
Screening CCN(C[C@@H]1N[C@@H](CO)[C@H]1c1ccc(-c2ccccc2)cc1)C(=O)COC returned Cneo AK release inactive, XiGFP reactiv inactive, Statin myotox sup inactive and DENV2 CPE 24.
Screening COCC(=O)Nc1ccc2c(c1)C(=O)N(C)C[C@H](OC)[C@H](C)CN(C(=O)COC)[C@H](C)CO2 returned Cneo AK release inactive, XiGFP reactiv inactive, Statin myotox sup inactive and DENV2 CPE 23.9.
Screening C[C@H]1CN([C@@H](C)CO)C(=O)c2cccc(NC(=O)Nc3ccc(F)cc3)c2O[C@H]1CN(C)CC1CC1 returned XiGFP reactiv inactive and DENV2 CPE inactive.
COc1ccc2c3c(n(C)c2c1)[C@@H](CO)N(C(=O)Nc1ccccc1F)CC31CCN(C(C)=O)CC1 was read as XiGFP reactiv inactive and DENV2 CPE inactive.
`CS(=O)(=O)Nc1ccc2c(c1)[C@H]1C[C@@H](CC(=O)NCc3ccc(Oc4ccccc4)cc3)O[C@H](CO)[C@H]1O2` gave Cneo AK release inactive, XiGFP reactiv inactive, Statin myotox sup inactive and DENV2 CPE inactive.
CC1CCc2c(sc(NC(=O)c3ccccc3C(=O)O)c2C#N)C1 (stereo unspecified) was read as XiGFP reactiv inactive and DENV2 CPE inactive.
`CC(C)C#Cc1ccc([C@H]2[C@H](CO)N3CCCCN(CC4CC4)C[C@@H]23)cc1` gave Cneo AK release inactive, XiGFP reactiv inactive and DENV2 CPE 25.8.
Screening Cc1ccccc1-c1ccc([C@@H]2[C@@H](CO)N3CCCCN(C(=O)c4cccnc4)C[C@H]23)cc1 returned Cneo AK release inactive, XiGFP reactiv inactive, Statin myotox sup inactive and DENV2 CPE 49.1.
For CCC(CCC(=O)Nc1ccn(-c2ccccc2)n1)C(=O)O (stereo unspecified) the results were Cneo AK release inactive and Statin myotox sup 121.
For Cc1ccc(S(=O)(=O)N(C)C[C@H]2Oc3ccc(NS(=O)(=O)c4cn(C)cn4)cc3C(=O)N([C@H](C)CO)C[C@@H]2C)cc1 the results were XiGFP reactiv inactive and Statin myotox sup inactive.
For CCCCC(=O)N/N=C/c1cc([N+](=O)[O-])ccc1N1CCOCC1 the results were Cneo AK release inactive, XiGFP reactiv inactive and Statin myotox sup inactive.
`O=C(CC1CC1)N1CC2(C1)[C@H](c1ccccc1)[C@@H](CO)N2S(=O)(=O)Cc1ccccc1` gave XiGFP reactiv inactive and DENV2 CPE inactive.
CC(C)CC#Cc1ccc2c(c1)O[C@H](CN(C)Cc1cncnc1)[C@H](C)CN([C@H](C)CO)S2(=O)=O was read as Cneo AK release inactive, XiGFP reactiv inactive, Statin myotox sup inactive and DENV2 CPE inactive.
`COC(=O)[C@@](C)(O)C1(C(=O)SC(C)(C)C)CC1` gave Cneo AK release inactive, XiGFP reactiv inactive, Statin myotox sup inactive and DENV2 CPE 130.0.
COC(=O)c1ccc(=O)c2nc3/c(=C/O)c(O)cc(=O)c3[nH]c12 was read as Cneo AK release inactive, Statin myotox sup inactive and DENV2 CPE 42.
`COc1ccccc1-c1cnc2c(c1)C(=O)N([C@@H](C)CO)C[C@@H](C)[C@H](CN(C)C(=O)c1cccnc1)O2` gave Cneo AK release 89.2!, XiGFP reactiv inactive, Statin myotox sup inactive and DENV2 CPE inactive.
Screening Cc1ncc([N+](=O)[O-])n1Cc1ccccc1 returned Cneo AK release inactive, XiGFP reactiv inactive, Statin myotox sup inactive and DENV2 CPE 50.
